Source: ChEMBL document CHEMBL1122488, “synthesis and antitumor activity of 2-deoxyribofuranosides of 3-deazaguanine” (1983)

Experiments:
Assay type in all cases: functional
Mus musculus [1] = assay: Change in weight on day 9 of mammary adenocarcinoma 16/C in B6C3F1 female mice at 40 mg/kg […]
Summary of the method: (§1)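 C3H mammary adenocarcinoma 16/C, lung-passed in C3H female mice. Freshly harvested 2- to 4-mm3 fragments were implanted subcutaneously into 18- to 20-g B6C3F1 females on day 0, and the mice were randomized the next day. Drugs were dissolved in 0.2 M phosphate buffer and given ip once daily on days 1-9; controls received 0.2 mL buffer. Tumor weight was estimated from caliper length and width by […].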

Mus musculus [2] = assay: Change in weight on day 9 of mammary adenocarcinoma 16/C in B6C3F1 female mice at 80 mg/kg […]; summary of the method: as §1
Mus musculus [3] = assay: Tumor weight on day 17 of C3H mammary adenocarcinoma 16/C in B6C3F1 female mice at 80 mg/kg by subcutaneous administration; conditions: route intraperitoneal, in the assay text read “intraperitoneal administration” for “subcutaneous administration”; summary of the method: as §1
Mus musculus [4] = assay: Percentage growth inhibition of mammary adenocarcinoma 16/C in B6C3F1 female mice at 40 mg/kg dose […]; conditions: sc; summary of the method: as §1
Mus musculus [5] = assay: Animals with palpable tumors on day 17 at 80 mg/kg by subcutaneous administration in B6C3F1 female mice; 6/6; conditions: route intraperitoneal, in the assay text read “intraperitoneal administration” for “subcutaneous administration”; summary of the method: as §1
Mus musculus [6] = assay: Percentage growth inhibition of mammary adenocarcinoma 16/C in B6C3F1 female mice at 80 mg/kg dose […]; conditions: sc; summary of the method: as §1
Mus musculus [7] = assay: Tumor weight on day 17 of C3H mammary adenocarcinoma 16/C in B6C3F1 female mice at 40 mg/kg […]; summary of the method: as §1
Mus musculus [8] = assay: Animals with palpable tumors on day 17 at 40 mg/kg by subcutaneous administration in B6C3F1 female mice; 6/6; conditions: route intraperitoneal, in the assay text read “intraperitoneal administration” for “subcutaneous administration”; summary of the method: as §1
L1210 = assay: Effective dose that produced 50% inhibition of L1210 Leukemia cell growth in culture; conditions: Mus musculus, read-out: ED50 (the source's name)
Summary of the method: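 The value is the drug concentration in the culture medium that gave 50% inhibition of L1210 leukemia cell growth, relative to untreated controls, after a 48-h incubation. Results are mean ± standard error.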

Mus musculus [9] = assay: Percentage growth inhibition of mammary adenocarcinoma 16/C in B6C3F1 female mice at the dose of 100 mg/kg by subcutaneous administration; conditions: ip, in the assay text read “intraperitoneal administration” for “subcutaneous administration”; summary of the method: as §1
Mus musculus [10] = assay: Tumor weight of C3H mammary adenocarcinoma 16/C in B6C3F1 female mice at 50 mg/kg by subcutaneous administration on day 17; conditions: route intraperitoneal, in the assay text read “intraperitoneal administration” for “subcutaneous administration”; summary of the method: as §1
Mus musculus [11] = assay: Change in weight of mammary adenocarcinoma 16/C in B6C3F1 female mice at 50 mg/kg […] on day 9; summary of the method: as §1
Mus musculus [12] = assay: Animals with palpable tumors on day 17 at the dose of 50 mg/kg by […] in 6 B6C3F1 female mice; 6/6 animals were with palpable tumors.; summary of the method: as §1
Mus musculus [13] = assay: Change in weight of mammary adenocarcinoma 16/C in B6C3F1 female mice at 100 mg/kg […] on day 9; summary of the method: as §1
Mus musculus [14] = assay: Animals with palpable tumors on day 17 at the dose of 100 mg/kg by […] in 6 B6C3F1 female mice; 6/6 animals were with palpable tumors.; summary of the method: as §1
Mus musculus [15] = assay: Percentage growth inhibition of mammary adenocarcinoma 16/C in B6C3F1 female mice at the dose of 50 mg/kg by subcutaneous administration; conditions: ip, in the assay text read “intraperitoneal administration” for “subcutaneous administration”; summary of the method: as §1
Mus musculus [16] = assay: Tumor weight of C3H mammary adenocarcinoma 16/C in B6C3F1 female mice at 100 mg/kg by subcutaneous administration on day 17; conditions: route intraperitoneal, in the assay text read “intraperitoneal administration” for “subcutaneous administration”; summary of the method: as §1
Mus musculus [17] = assay: Tumor weight of C3H mammary adenocarcinoma 16/C in B6C3F1 female mice at 80 mg/kg by subcutaneous administration on day 17; conditions: route intraperitoneal, in the assay text read “intraperitoneal administration” for “subcutaneous administration”; summary of the method: as §1
Mus musculus [18] = assay: Change in weight of mammary adenocarcinoma 16/C in B6C3F1 female mice by subcutaneous administration on day 9; summary of the method: as §1
Mus musculus [19] = organism: Mus musculus; assay: Percentage growth inhibition of mammary adenocarcinoma 16/C in B6C3F1 female mice; summary of the method: as §1
Mus musculus [20] = assay: Animals with palpable tumors on day 17 after subcutaneous administration in 6 B6C3F1 female mice; 5/6 animals were with palpable tumors.; conditions: in the assay text read “intraperitoneal administration” for “subcutaneous administration”; summary of the method: as §1

## Nc1cc2c(ncn2[C@H]2C[C@H](O)[C@@H](CO)O2)c(O)n1
Mus musculus [1]
  Delta weight: 0.58
Mus musculus [2]
  Delta weight: 1.2
Mus musculus [3]
  Tumor weight: 1.09 g
Mus musculus [4]
  inhibition in vivo at 40 mg/kg: 25%
Mus musculus [5]
  Animals with palpable tumor: 6
Mus musculus [6]
  inhibition in vivo at 80 mg/kg: 69.7%
Mus musculus [7]
  Tumor weight: 2.7 g
Mus musculus [8]
  Animals with palpable tumor: 6
L1210
  EC50: 9 µM

## Nc1cc2ncn([C@H]3C[C@H](O)[C@@H](CO)O3)c2c(O)n1
Mus musculus [9]
  inhibition in vivo at 100 mg/kg: 2.8%
Mus musculus [10]
  Tumor weight: 2.95 g
Mus musculus [11]
  Delta weight: 0.72
Mus musculus [12]
  Animals with palpable tumor: 6
Mus musculus [13]
  Delta weight: 0.95
Mus musculus [14]
  Animals with palpable tumor: 6
Mus musculus [15]
  inhibition in vivo at 50 mg/kg: 18.1%
Mus musculus [16]
  Tumor weight: 3.5 g
L1210
  EC50: 950 µM

## Nc1cc2c(ncn2[C@@H]2O[C@H](CO)[C@@H](O)[C@H]2O)c(=O)[nH]1
L1210
  EC50: 7 µM

## Nc1cc2ncn([C@@H]3O[C@H](CO)[C@@H](O)[C@H]3O)c2c(=O)[nH]1
L1210
  EC50: 750 µM

## Nc1cc2[nH]cnc2c(=O)[nH]1 [DEZAGUANINE]
Mus musculus [17]
  Tumor weight: 0.25 g
Mus musculus [18]
  Delta weight: 0.06
L1210
  EC50: 11 µM
Mus musculus [19]
  Inhibition: 93.1%
Mus musculus [20]
  Animals with palpable tumor: 5
